Active and inactive are the calls of the source. No cut-off for these calls is given here.
How the values were obtained:
[1] = test system: INS1; assay: Protection against tunicamycin ER stress-induced suppression of PDX1 mRNA expression in rat INS-1 cells up to 1 uM after 24 hrs by qRT-PCR analysis; assay type: functional, cell-based
In short: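 INS-1 cells were exposed to tunicamycin 0.1 μg/mL with compound or DMSO for 24 h. INS1, INS2, PDX1 and MafA mRNA were measured by qRT-PCR and normalized to cyclophilin A by the comparative Ct method. Triplicate wells, 3 independent experiments.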

[2] = test system: Mus musculus; assay: Antidiabetic activity in STZ-induced diabetic C57BL/6 mouse model assessed as total pancreatic islet beta-cell area at 5 mg/kg, ip administrated qd with streptozotocin for 5 days followed by compound administration alone for 2 more weeks by DAPI-staining based confocal microscopic analysis (reference value: 30.2 +/- 7.9%); assay type: functional
In short: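 At the end of treatment in the STZ mouse model, pancreases were formalin-fixed, paraffin-embedded and serially sectioned at 100 μm intervals. Six sections were stained for insulin and glucagon with DAPI counterstain and imaged by confocal microscopy. Insulin-positive cells demarcated islets; total islet area per section and cells per islet were quantified.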

[3] = test system: INS1; assay: Cytoprotective activity in rat INS-1 cells assessed as protection against tunicamycin-induced ER stress-mediated reduction in cell viability after 3 days by CellTiter-Glo assay relative tunicamycin; assay type: functional; settings: INS1, 72 h
In short: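 INS-1 cells, 3×10^3 per well, were co-treated with tunicamycin 0.1 μg/mL and compound for 72 h. Viability was read as intracellular ATP by luminescence and expressed as fold of no-tunicamycin cells. EC50 and maximum activity were taken as the increase in viability versus tunicamycin alone. Triplicate wells, three independent experiments.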

[4] = test system: INS1; assay: Cytoprotective activity against tunicamycin ER stress-induced apoptosis in rat INS-1 cells assessed as inhibition of tunicamycin-induced cleaved caspase3 expression up to 1 uM after 24 hrs by Western blot analysis; assay type: functional, cell-based
In short: (§1)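 INS-1 cells, 8×10^5 per 60-mm dish, were exposed to tunicamycin 0.1 μg/mL plus compound or DMSO for 24 h. 20 μg lysate protein was run on 7% SDS-PAGE and immunoblotted for cleaved caspase-3 and PARP (1:1000), with α-tubulin as loading control; 3 independent experiments.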

[5] = test system: INS1; assay: Cytoprotective activity against tunicamycin ER stress-induced apoptosis in rat INS-1 cells assessed as inhibition of tunicamycin-induced cleaved PARP expression up to 1 uM after 24 hrs by Western blot analysis; assay type: functional, cell-based; in short: as §1
[6] = test system: INS1; assay: Cytoprotective activity against tunicamycin ER stress-induced apoptosis in rat INS-1 cells assessed as TUNEL positive cells at 0.1 to 1 uM after 24 hrs by TUNEL/DAPI-based microscopic analysis (reference value: 7%); assay type: functional
[7] = target: T1, Eukaryotic translation initiation factor 2-alpha kinase 3 (Rattus norvegicus, UniProt Q9Z1Z1); assay: Inhibition of PERK activation in rat INS-1 cells assessed as suppression of tunicamycin-induced CHOP mRNA expression after 8 hrs by qRT-PCR analysis; assay type: cell-based
T1 sequence (Q9Z1Z1 whole entry): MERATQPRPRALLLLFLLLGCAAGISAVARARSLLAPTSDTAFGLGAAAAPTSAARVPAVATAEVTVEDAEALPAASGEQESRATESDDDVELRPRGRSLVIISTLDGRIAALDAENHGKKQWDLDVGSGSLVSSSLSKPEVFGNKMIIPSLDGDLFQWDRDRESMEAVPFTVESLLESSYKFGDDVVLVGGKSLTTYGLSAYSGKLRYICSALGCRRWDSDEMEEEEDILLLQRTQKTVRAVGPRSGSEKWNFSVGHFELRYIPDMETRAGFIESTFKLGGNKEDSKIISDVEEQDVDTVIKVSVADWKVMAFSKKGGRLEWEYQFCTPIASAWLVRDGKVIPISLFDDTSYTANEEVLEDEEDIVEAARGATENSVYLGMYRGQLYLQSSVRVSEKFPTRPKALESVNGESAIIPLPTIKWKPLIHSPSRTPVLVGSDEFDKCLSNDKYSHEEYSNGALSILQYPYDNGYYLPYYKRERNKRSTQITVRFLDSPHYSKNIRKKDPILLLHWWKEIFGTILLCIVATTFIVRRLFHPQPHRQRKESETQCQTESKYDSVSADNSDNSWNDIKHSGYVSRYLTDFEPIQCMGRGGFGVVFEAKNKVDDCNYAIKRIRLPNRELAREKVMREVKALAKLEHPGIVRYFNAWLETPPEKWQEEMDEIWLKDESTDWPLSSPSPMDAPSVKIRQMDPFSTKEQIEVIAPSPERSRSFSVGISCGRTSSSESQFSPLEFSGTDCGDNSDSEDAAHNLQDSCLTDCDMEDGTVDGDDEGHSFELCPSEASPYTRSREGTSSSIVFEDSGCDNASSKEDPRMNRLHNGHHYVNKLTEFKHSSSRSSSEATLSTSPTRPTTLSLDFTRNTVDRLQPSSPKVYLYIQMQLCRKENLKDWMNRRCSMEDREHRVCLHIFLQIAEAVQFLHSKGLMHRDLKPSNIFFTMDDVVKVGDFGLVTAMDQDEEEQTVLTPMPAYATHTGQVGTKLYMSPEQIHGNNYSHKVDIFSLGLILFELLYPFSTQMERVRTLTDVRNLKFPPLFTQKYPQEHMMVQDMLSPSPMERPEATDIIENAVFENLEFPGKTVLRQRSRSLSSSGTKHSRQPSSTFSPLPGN
In short: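 INS-1 cells, 4×10^5 per well, were exposed to tunicamycin 0.1 μg/mL with compound or DMSO for 8 h. qRT-PCR for ATF4, CHOP, Bip, GRP94, or spliced XBP1 using splicing-specific primers. Values were normalized to cyclophilin A by ΔΔCt and given as fold over untreated control. Triplicate wells, 3 independent experiments.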

[8] = test system: Mus musculus; assay: Antidiabetic activity in STZ-induced diabetic overnight fasted C57BL/6 mouse model assessed as blood glucose level at 5 mg/kg, ip administrated qd with streptozotocin for 5 days followed by compound administration alone for 2 more weeks measured at 15 mins post last dose relative to control; assay type: functional, organism-based
In short: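 Same STZ/compound i.p. regimen in male C57BL/6 mice, vehicle group as control. Intraperitoneal glucose tolerance test in overnight-fasted mice: glucose 2 g/kg i.p., blood glucose read at set times after the glucose load.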

O=C(NCc1ccc(C(F)(F)F)cc1)c1cccc(CN2CCCCC2)c1 was tested, and the Activity [1] was “Active”, the Activity [2] was 67.4% and the Emax [3] was 97%. The inhibition [4] was “Active”, the inhibition [5] was “Active” and the Activity [6] was 0.5%. The IC50 [7] was 37 nM and the Activity [8] was “Active”.
